Experimental data as given in ChEMBL document CHEMBL1667802, “1H-imidazo[4,5-c]pyridine-4-carbonitrile as cathepsin S inhibitors: separation of desired cellular activity from undesired tissue accumulation through optimization of basic nitrogen pka” (Bioorg Med Chem Lett, 2011).

Tests used:
Cathepsin B = Cathepsin B (Homo sapiens, UniProt P07858); assay: Inhibition of human cathepsin B
Cathepsin L2 = molecular target: T1, Cathepsin L2 (Homo sapiens, UniProt O60911); assay: Inhibition of human cathepsin V
T1 sequence (O60911 whole entry): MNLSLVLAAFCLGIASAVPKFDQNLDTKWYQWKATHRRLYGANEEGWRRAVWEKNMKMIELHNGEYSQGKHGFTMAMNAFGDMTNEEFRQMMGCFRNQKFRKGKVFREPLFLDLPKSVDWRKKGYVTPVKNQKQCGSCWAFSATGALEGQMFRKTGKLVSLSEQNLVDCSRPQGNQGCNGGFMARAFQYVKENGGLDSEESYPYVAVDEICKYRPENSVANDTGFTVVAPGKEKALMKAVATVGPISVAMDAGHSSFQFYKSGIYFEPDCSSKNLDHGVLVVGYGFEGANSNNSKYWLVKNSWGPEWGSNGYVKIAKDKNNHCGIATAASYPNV

Procathepsin L = Procathepsin L (Homo sapiens, UniProt P07711); assay: Inhibition of human cathepsin L
Liver microsomes [1] = assay: Stability in Sprague-Dawley rat liver microsome; format: ADME
[2] = Stability in C57 mouse liver microsome; format: ADME; details: microsomes
Liver microsomes [3] = assay: Stability in human liver microsome; format: ADME
[4] = Drug level in C57BI/6 mouse plasma at 30 mg/kg, po after 4 hrs; format: ADME, organism-based; set-up: dose 30 mg/kg, route oral
[5] = Drug level in C57BI/6 mouse spleen at 30 mg/kg, po after 4 hrs; format: ADME, organism-based; set-up: dose 30 mg/kg, route oral; details: read-out: Drug uptake
[6] = Ratio of drug level in spleen to plasma in C57BI/6 mouse at 30 mg/kg, po after 4 hrs; format: ADME, organism-based; set-up: dose 30 mg/kg, route oral
Procedure, shortened: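 Male or female unspecified 18–25 g C57Bl/6 mice received the HCl salt at 30 mg/kg by oral gavage in 0.5% gelatin, 5% mannitol in water. Blood and spleen were collected after dosing and total compound levels measured. The spleen/plasma ratio was taken from total spleen and total plasma concentrations (nM).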

Plasma = assay: Drug level in C57BI/6 mouse plasma at 30 mg/kg, po; format: ADME, organism-based; set-up: dose 30 mg/kg, route oral; details: in vivo
Spleen = assay: Drug level in C57BI/6 mouse spleen at 30 mg/kg, po; format: ADME, organism-based; set-up: dose 30 mg/kg, route oral; details: in vivo, read-out: Drug uptake
[7] = Ratio of drug level in spleen to plasma in C57BI/6 mouse at 30 mg/kg, po; format: ADME, organism-based; set-up: dose 30 mg/kg, route oral
Procedure, shortened: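 HCl salt given by oral gavage at 30 mg/kg in 0.5% gelatin, 5% mannitol in water to C57Bl/6 mice of 18–25 g. Blood and spleen collected 2 h after dosing and total compound level measured in each. Ratio taken as total spleen over total plasma concentration.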

Cathepsin S [8] = molecular target: T2, Cathepsin S (Homo sapiens, UniProt P25774); assay: Inhibition of human cathepsin S
Cathepsin S [9] = molecular target: T2, Cathepsin S; assay: Inhibition of cathepsin S in human JY cells assessed as accumulation of lip10 by Western blot analysis; format: cell-based
Cathepsin K = molecular target: T3, Cathepsin K (Homo sapiens, UniProt P43235); assay: Inhibition of human cathepsin K
T3 sequence (P43235 whole entry): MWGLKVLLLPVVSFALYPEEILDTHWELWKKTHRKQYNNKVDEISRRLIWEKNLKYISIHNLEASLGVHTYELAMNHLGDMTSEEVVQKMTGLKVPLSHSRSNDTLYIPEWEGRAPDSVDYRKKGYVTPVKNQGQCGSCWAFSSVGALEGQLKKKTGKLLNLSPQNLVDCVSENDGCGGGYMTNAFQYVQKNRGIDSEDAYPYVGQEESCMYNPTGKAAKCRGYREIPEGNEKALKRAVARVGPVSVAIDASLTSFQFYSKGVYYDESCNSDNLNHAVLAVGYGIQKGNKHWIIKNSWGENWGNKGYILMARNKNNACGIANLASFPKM

[10] = Dissociation constant, pKa of the compound; format: physicochemical
[11] = Clearance in C57 mouse at 2 mg/kg, iv or 10 mg/kg, po; format: ADME, organism-based; details: in vivo
Procedure, shortened: (§1)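 Pharmacokinetics in male C57 mice, Sprague Dawley rats and Cynomolgus monkeys. Dosing was 2 mg/kg iv and 10 mg/kg po, with oral vehicle gelatin/mannitol. Parameters reported are clearance, Vss, Cmax and oral bioavailability (F %).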

[12] = Clearance in Sprague-Dawley rat at 2 mg/kg, iv or 10 mg/kg, po; format: ADME, organism-based; details: in vivo; procedure, shortened: as §1
[13] = Volume of distribution at steady state in C57 mouse at 2 mg/kg, iv or 10 mg/kg, po; format: ADME, organism-based; details: in vivo, read-out: Vdss; procedure, shortened: as §1
[14] = Volume of distribution at steady state in Sprague-Dawley rat at 2 mg/kg, iv or 10 mg/kg, po; format: ADME, organism-based; details: in vivo, read-out: Vdss; procedure, shortened: as §1
[15] = Cmax in C57 mouse at 2 mg/kg, iv or 10 mg/kg, po; format: ADME, organism-based; details: in vivo; procedure, shortened: as §1
[16] = Cmax in Sprague-Dawley rat at 2 mg/kg, iv or 10 mg/kg, po; format: ADME, organism-based; details: in vivo; procedure, shortened: as §1
[17] = Oral bioavailability in C57 mouse at 2 mg/kg, iv or 10 mg/kg, po; format: ADME, organism-based; details: in vivo; procedure, shortened: as §1
[18] = Oral bioavailability in Sprague-Dawley rat at 2 mg/kg, iv or 10 mg/kg, po; format: ADME, organism-based; details: in vivo; procedure, shortened: as §1
Cathepsin S [19] = molecular target: Cathepsin S (Mus musculus, UniProt O70370); assay: Inhibition of mouse cathepsin S
[20] = Clearance in cynomolgus monkey at 2 mg/kg, iv or 10 mg/kg, po; format: ADME, organism-based, Macaca fascicularis; details: in vivo; procedure, shortened: as §1
[21] = Volume of distribution at steady state in cynomolgus monkey at 2 mg/kg, iv or 10 mg/kg, po; format: ADME, organism-based, Macaca fascicularis; details: in vivo, read-out: Vdss; procedure, shortened: as §1
[22] = Cmax in cynomolgus monkey at 2 mg/kg, iv or 10 mg/kg, po; format: ADME, organism-based, Macaca fascicularis; details: in vivo; procedure, shortened: as §1
[23] = Oral bioavailability in cynomolgus monkey at 2 mg/kg, iv or 10 mg/kg, po; format: ADME, organism-based, Macaca fascicularis; details: in vivo; procedure, shortened: as §1

T2 sequence (P25774 whole entry): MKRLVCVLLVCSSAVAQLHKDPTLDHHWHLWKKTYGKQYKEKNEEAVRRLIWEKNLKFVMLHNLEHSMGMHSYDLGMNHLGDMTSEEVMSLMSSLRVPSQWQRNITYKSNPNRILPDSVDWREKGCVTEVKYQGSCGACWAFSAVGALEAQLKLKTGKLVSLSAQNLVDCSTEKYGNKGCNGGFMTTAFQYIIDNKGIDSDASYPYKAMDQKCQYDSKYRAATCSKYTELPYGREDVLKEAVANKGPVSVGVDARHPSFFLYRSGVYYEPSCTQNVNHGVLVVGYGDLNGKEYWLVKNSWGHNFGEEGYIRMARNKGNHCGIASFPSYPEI
Sequence of Procathepsin L (P07711 whole entry): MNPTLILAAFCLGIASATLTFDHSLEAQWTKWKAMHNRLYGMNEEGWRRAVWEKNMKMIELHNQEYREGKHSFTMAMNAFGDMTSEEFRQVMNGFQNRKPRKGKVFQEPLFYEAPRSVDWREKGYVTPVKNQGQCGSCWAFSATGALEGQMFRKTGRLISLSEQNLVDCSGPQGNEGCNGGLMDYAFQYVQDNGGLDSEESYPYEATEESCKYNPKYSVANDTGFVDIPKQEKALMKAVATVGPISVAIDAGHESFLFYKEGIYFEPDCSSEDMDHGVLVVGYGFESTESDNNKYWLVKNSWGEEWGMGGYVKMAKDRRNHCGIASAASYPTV
Sequence of Cathepsin S (Mus musculus, UniProt O70370) (O70370 whole entry): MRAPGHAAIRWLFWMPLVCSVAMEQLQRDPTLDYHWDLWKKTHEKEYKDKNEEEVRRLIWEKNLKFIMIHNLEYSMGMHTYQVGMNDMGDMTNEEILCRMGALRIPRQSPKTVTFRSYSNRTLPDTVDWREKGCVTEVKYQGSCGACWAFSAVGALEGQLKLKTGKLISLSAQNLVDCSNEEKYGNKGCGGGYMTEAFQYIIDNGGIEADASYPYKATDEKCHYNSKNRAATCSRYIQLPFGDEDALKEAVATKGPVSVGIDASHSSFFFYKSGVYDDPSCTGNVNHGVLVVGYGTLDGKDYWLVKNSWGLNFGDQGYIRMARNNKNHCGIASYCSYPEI

IC50 (Cathepsin B) [nM] | IC50 (Cathepsin L2) [nM] | IC50 (Procathepsin L) [nM] | concentration (Plasma) [µM] | concentration (Spleen) [µM] | Kp [7] | IC50 (Cathepsin S [8]) [nM] | IC50 (Cathepsin S [9]) [nM] | IC50 (Cathepsin K) [nM] | pKa [10] | Compound | other results
> 10000 | > 10000 | > 10000 | – | – | – | – | – | – | – | Cn1cnc2c(C#N)nc(-c3ccc(OCCC4CCNCC4)c(C(F)(F)F)c3)cc21 | Stability (Liver microsomes [1]): Stable; Stability [2]: Stable; Stability (Liver microsomes [3]): Stable
> 10000 | > 10000 | > 10000 | – | – | – | – | – | – | – | CN(C)CCCOc1ccc(-c2cc3c(ncn3C)c(C#N)n2)cc1C(F)(F)F | concentration at 4 h [4]: 0.094 µM; concentration at 4 h [5]: 2.43 µM; Kp at 4 h [6]: 26
> 10000 | > 10000 | > 10000 | 0.09 | 4.57 | 51 | – | – | – | – | CCN1CCN(CCCOc2ccc(-c3cc4c(ncn4C)c(C#N)n3)cc2C(F)(F)F)CC1 | –
> 10000 | > 10000 | > 10000 | – | – | – | 7.9 | 10 | – | – | CN1CCC(CCOc2ccc(-c3cc4c(ncn4C)c(C#N)n3)cc2C(F)(F)F)CC1 | –
> 10000 | > 10000 | > 10000 | 1.03 | 11.7 | 11.4 | – | 22 | 407 | 7.5 | CN(C)C(=O)CN1CCC(CCOc2ccc(-c3cc4c(ncn4C)c(C#N)n3)cc2C(F)(F)F)CC1 | clearance [11]: 79.4 mL/min/kg; clearance [12]: 93.5 mL/min/kg; Vd [13]: 6.17 L/kg; Vd [14]: 9.8 L/kg; Cmax [15]: 296 ng/mL; Cmax [16]: 13.4 ng/mL; bioavailability [17]: 62%; bioavailability [18]: 8.93%
> 10000 | > 10000 | > 10000 | 3.4 | 19.6 | 5.8 | 3.3 | 12 | 288 | 7.9 | Cc1noc(C)c1CN1CCC(CCOc2ccc(-c3cc4c(ncn4C)c(C#N)n3)cc2C(F)(F)F)CC1 | –
> 10000 | > 10000 | > 10000 | 6.61 | 12.5 | 1.9 | 7.9 | 39 | 708 | 6.3 | Cn1cnc2c(C#N)nc(-c3ccc(OCCC4CCN(Cc5ncco5)CC4)c(C(F)(F)F)c3)cc21 | IC50 (Cathepsin S [19]): 1.6 nM; clearance [11]: 13.9 mL/min/kg; clearance [12]: 73.8 mL/min/kg; clearance [20]: 10 mL/min/kg; Vd [13]: 1.48 L/kg; Vd [14]: 2.43 L/kg; Vd [21]: 0.6 L/kg; Cmax [15]: 3160 ng/mL; Cmax [16]: 9.64 ng/mL; Cmax [22]: 234 ng/mL; bioavailability [17]: 112%; bioavailability [18]: 3.6%; bioavailability [23]: 9%
> 10000 | > 10000 | > 10000 | 6.37 | 18.2 | 2.9 | 14.1 | 123 | 813 | 5.6 | Cc1nnc(CN2CCC(CCOc3ccc(-c4cc5c(ncn5C)c(C#N)n4)cc3C(F)(F)F)CC2)o1 | –
> 10000 | > 10000 | > 10000 | 5.66 | 4.09 | 0.7 | 18.6 | 294 | 1150 | 5.3 | Cc1noc(CN2CCC(CCOc3ccc(-c4cc5c(ncn5C)c(C#N)n4)cc3C(F)(F)F)CC2)n1 | –
> 10000 | > 10000 | > 10000 | – | – | – | 13 | 235 | 1910 | – | CC(=O)N1CCC(CCOc2ccc(-c3cc4c(ncn4C)c(C#N)n3)cc2C(F)(F)F)CC1 | –
> 10000 | > 10000 | > 10000 | – | – | – | 27 | 353 | 2340 | – | Cn1cnc2c(C#N)nc(-c3ccc(OCCC4CCN(S(C)(=O)=O)CC4)c(C(F)(F)F)c3)cc21 | –
